According to ChEMBL document CHEMBL5550195, “Synthesis and in vitro evaluation of novel amino-phenylmethylene-imidazolone 5-HT2A receptor antagonists” (RSC Med Chem, 2024):
The source made the active and inactive calls. No cut-off for these calls is given here.

How the values were obtained:
[1] = molecular target: T1, 5-hydroxytryptamine receptor 2A (Homo sapiens, UniProt P28223); experiment: Displacement of [3H] Ketanserin from 5HT2A receptor (unknown origin) incubated for 0.5 hrs by microbeta2 plate reader assay
How it was run: (§1)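 Filtration binding on 5-HT2A membranes. Serially diluted compound, with ketanserin as reference, was mixed with membrane and [3H]ketanserin, with separate nonspecific-binding wells, and shaken at 300 rpm. Mixtures were filtered through PEI-soaked GF filter plates and washed 4× with cold buffer. Filters were dried 1 h at 50 °C and bound 3H was counted by scintillation. IC50 came from dose-response fits and Ki was also reported; the top dose was 10000 nM.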

[2] = Kinetic solubility of compound in PBS at pH 7.4 incubated for 2 hrs in shaker by LC-MS/MS analysis; type: physicochemical; settings: read-out: Kinetic_solubility
How it was run: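 Compound from 10 mM DMSO stock was added in duplicate to pH 7.4 PBS, 30 µL into 970 µL, and stirred/shaken at 1100 rpm for 2 h at room temperature. The mixture was vacuum filtered and the filtrate diluted in methanol/DMSO. Quantification was by LC-MS/MS (positive ESI, MRM) against 3 µM standards, with progesterone as positive control. The assay upper limit was 300 µM.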

[3] = molecular target: T1, 5-hydroxytryptamine receptor 2A; experiment: Agonist activity at 5-HT2A receptor (unknown origin) assessed as IP1 accumulation at 0.0004 to 10 uM incubated for 1 hr by HTRF method; type: functional; settings: dose 0.0004-10 µM
How it was run: (§2)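 IP-One HTRF immunoassay for 5-HT2A Gαq signalling. Cells were seeded at 7,500 per well and given varying doses of compound. The agonist-mode reference was serotonin and the antagonist-mode reference was methiothepin. Incubation was 1 h at 37 °C, then lysis with d2-labelled IP1 and terbium cryptate anti-IP1 antibody for 1 h at room temperature. Fluorescence was read at 615/665 nm. IP1 was quantified against a 9-point standard curve, 4-fold from 7,700 nM, run in duplicate. Values came from log(inhibitor) vs response, variable-slope fit.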

[4] = molecular target: T1, 5-hydroxytryptamine receptor 2A; experiment: Displacement of [3H] Ketanserin from 5HT2A receptor (unknown origin) at 10 uM incubated for 0.5 hrs by microbeta2 plate reader assay relative to control; settings: for inhibition: filed as antagonist; how it was run: as §1
[5] = molecular target: T1, 5-hydroxytryptamine receptor 2A; experiment: Antagonist activity at 5-HT2A receptor (unknown origin) assessed as inhibition of 5-HT stimulated IP1 production at 10 uM incubated for 1 hr by HTRF method relative to control; type: functional; set-up: scale not given: the % may be the effect or the level left; settings: filed as antagonist; how it was run: as §2
[6] = molecular target: T1, 5-hydroxytryptamine receptor 2A; experiment: Antagonist activity at 5-HT2A receptor (unknown origin) assessed as inhibition of 5-HT stimulated IP1 production incubated for 1 hr by HTRF method; type: functional; how it was run: as §2

T1 sequence (P28223 whole entry): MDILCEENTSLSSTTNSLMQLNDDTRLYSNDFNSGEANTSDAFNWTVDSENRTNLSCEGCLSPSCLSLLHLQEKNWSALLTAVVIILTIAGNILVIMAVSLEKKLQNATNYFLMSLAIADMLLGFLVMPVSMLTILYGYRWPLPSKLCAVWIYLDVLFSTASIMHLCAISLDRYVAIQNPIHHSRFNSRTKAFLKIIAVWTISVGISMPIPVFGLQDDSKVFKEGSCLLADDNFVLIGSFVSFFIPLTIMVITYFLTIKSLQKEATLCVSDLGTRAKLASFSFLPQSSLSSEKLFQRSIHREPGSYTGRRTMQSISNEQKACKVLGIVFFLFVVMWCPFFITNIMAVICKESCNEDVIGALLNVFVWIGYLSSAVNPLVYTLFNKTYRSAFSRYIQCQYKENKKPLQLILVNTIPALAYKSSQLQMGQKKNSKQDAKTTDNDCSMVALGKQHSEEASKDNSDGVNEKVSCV

Structure (SMILES) | Ki [1] [nM] | solubility kinetic at 2 h [2] [µM] | Activity [3] | inhibition [4] [%] | Activity [5] [%] | IC50 [6] [nM] | Activity [4]
COc1ccc(OC)c(/C=C2\C(=O)N=C(N)N2C)c1.Cl | > 3880 | ≥ 20 | – | – | – | – | –
COc1ccc(OC)c(/C=C2\N=C(N)NC2=O)c1.Cl | 233 | ≥ 20 | inactive | 95 | 93 | 887 | –
COc1cc(/C=C2\N=C(N)NC2=O)cc(OC)c1OC.Cl | – | ≥ 20 | – | – | – | – | inactive
COc1cc(/C=C2\C(=O)N(C)C(=N)N2C)cc(OC)c1OC.Cl | – | ≥ 20 | – | – | – | – | inactive
COc1cc(/C=C2\C(=O)N=C(N)N2C)cc(OC)c1OC.Cl | – | ≥ 20 | – | – | – | – | inactive
COc1cc(/C=C2\C(=O)N=C(N)N2C)c(OC)cc1Br.Cl | – | ≥ 20 | – | – | – | – | –
COc1cc(/C=C2\N=C(N)NC2=O)c(OC)cc1Br.Cl | 19 | ≥ 20 | inactive | 97 | 100 | 58 | –
